The text below walks through data of ChEMBL document CHEMBL1795259, “Thymol, benzofuranoid, and phenylpropanoid derivatives: anti-inflammatory constituents from Eupatorium cannabinum” (J Nat Prod, 2011).

Holding throughout (details): Neutrophil
Assay [1] can be described thus: Antiinflammatory activity in human neutrophils assessed as inhibition of fMLP/cytochalasin B-induced elastase release using MeO-Suc-Ala-Ala-Pro-Val-p-nitroanilide as elastase substrate at 10 ug/mL after 5 mins. It counts as functional. The method in brief:
(§1)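 Neutrophils isolated from venous blood of healthy adult volunteers (20-28 y) by dextran sedimentation, Ficoll-Hypaque centrifugation and hypotonic erythrocyte lysis, >98% viable, kept in Ca2+-free HBSS pH 7.4 at 4 °C. Cells (6 × 10^5/mL) given 100 μM substrate, equilibrated 2 min at 37 °C, compound 5 min, then fMLP 100 nM/CB 0.5 μg/mL; A405 monitored continuously. Mean ± SEM, n = 3-4.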

Assay [2] can be described thus: Antiinflammatory activity in human neutrophils assessed as inhibition of fMLP/cytochalasin B-induced superoxide anion production at 10 ug/mL after 5 mins by spectrophotometer analysis. It counts as functional. In a few lines: (§2)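 Donor neutrophils (6 × 10^5/mL) prepared as for elastase, with 0.5 mg/mL ferricytochrome c and 1 mM Ca2+. Equilibrated 2 min at 37 °C, compound or DMSO 5 min, CB 1 μg/mL 3 min, then fMLP 100 nM 10 min. A550 monitored continuously with stirring. SOD (100 U/mL)-inhibitable reduction, ε = 21.1/mM/10 mm. Mean ± SEM, n = 3-4.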

Assay [3] can be described thus: Antiinflammatory activity in human neutrophils assessed as inhibition of fMLP/cytochalasin B-induced elastase release using MeO-Suc-Ala-Ala-Pro-Val-p-nitroanilide as elastase substrate after 5 mins. It counts as functional, cell-based. The method in brief: as §1
Assay [4] is described as follows: Antiinflammatory activity in human neutrophils assessed as inhibition of fMLP/cytochalasin B-induced superoxide anion production after 5 mins by spectrophotometer analysis. It counts as functional, cell-based. The method in brief:
as §2

As usually defined, the inhibition is how much of the control response was suppressed. For `C=C(COC(=O)/C(C)=C\C)c1ccc(C)cc1O`, the results for the inhibition at 10 µg/mL in assay [1] and in assay [2] were 23% and 20.3%, respectively.

Usually IC50 stands for the concentration that gives 50% inhibition. In the case of `C=C(COC(=O)CC(C)C)c1ccc(C)cc1O`, the 50% inhibitory concentration (IC50) in assay [3] was determined as 18.3 µM. Further, the inhibition at 10 µg/mL in assay [2] was found to be 39.6%.

With `Cc1ccc2c(c1)OC(C)(O)C2=O` (stereo not drawn), the inhibition at 10 µg/mL in assay [1] was determined as 17.3%; in assay [2] it was 0.02%.

As to `CC(=O)C(=O)c1ccc(C)cc1O`, the inhibition at 10 µg/mL in assay [1] stood at 37.3%; in assay [2], 10.1%.

Consider `C/C=C(\C)C(=O)Oc1cc(C)ccc1C1(COC(C)=O)CO1` (stereo not drawn), for which the IC50 in assay [3] worked out at 25.8 µM; in assay [4] it was 8.32 µM.

Consider `C=C(COC(C)=O)c1ccc(C)cc1OC(=O)/C(C)=C/C`, for which, in assay [1], the inhibition at 10 µg/mL is 36.6%. Further, in assay [4], the IC50 was 8.5 µM.

Consider `C/C=C(\C)C(=O)Oc1cc(C)ccc1C(C)COC(C)=O` (stereo not drawn), for which, in assay [1], the inhibition at 10 µg/mL is 21.6%. Also, in assay [4], the IC50 amounted to 18.4 µM.

Consider `C=C(CO)c1ccc(C)cc1O`, for which the figures for the inhibition at 10 µg/mL in assay [1] and in assay [2] were 1.86% and 2.67%, respectively.

As to `C=C(COC(=O)C(C)C)c1ccc(C)cc1O`, in assay [3], the IC50 came out at 16.1 µM. Also, the inhibition at 10 µg/mL in assay [2] came out at 32.7%.

With `COC(C)(COC(=O)C(C)C)c1ccc(C)cc1O` (stereo not drawn), in assay [1], the inhibition at 10 µg/mL is 30%. Besides, in assay [4], the IC50 worked out at 8.19 µM.

As for `C/C=C(/C)C(=O)OCC(C)(OC)c1ccc(C)cc1O` (stereo not drawn), the inhibition at 10 µg/mL in assay [1] amounted to 13.6%; in assay [2] it was 14.7%.

For the molecule `C/C=C(/C)C(=O)OCC(O)(COC(C)=O)c1ccc(C)cc1O` (stereo not drawn), the values for the IC50 in assay [3] and in assay [4] were 6.27 µM and 13.1 µM, respectively.

With `Cc1ccc2c(c1)OC1OC3(CCC21O)c1ccc(C)cc1OC3O` (stereo not drawn), the inhibition at 10 µg/mL in assay [1] stood at 13%; in assay [2], 4.37%.

With `CC(=O)c1ccc(CO)cc1O`, the IC50 is 6.38 µM in assay [3] and 8.13 µM in assay [4].

Regarding `C/C=C(/C)C(=O)O[C@@H]1Oc2cc(C)ccc2[C@@]1(C)O` (relative stereo) [EUPATOBENZOFURAN], the IC50 in assay [3] is 11.3 µM. Further, the inhibition at 10 µg/mL in assay [2] amounted to 37.1%.

For the molecule `O=c1ccc2ccccc2o1` [COUMARIN], the inhibition at 10 µg/mL in assay [1] came to 23.8%; in assay [2] it was 8.5%.

In the case of `C=C(C)c1cc2cc(C(C)=O)c(O)cc2o1` [EUPARIN], the inhibition at 10 µg/mL amounted to 12.6% in assay [1] and 13.7% in assay [2].

With `O=c1cc(N2CCOCC2)oc2c(-c3ccccc3)cccc12` [LY-294002], the IC50 in assay [3] was determined as 1.98 µM; in assay [4] it was 1.09 µM.

Take `C=C1CC[C@]2(C)CC[C@]3(C)[C@H](CC[C@@H]4[C@@]5(C)CC[C@H](OC(C)=O)C(C)(C)[C@@H]5CC[C@]43C)[C@H]2[C@@H]1C` [TARAXASTEROL ACETATE]: the inhibition at 10 µg/mL in assay [1] was found to be 4.73%; in assay [2], 0.68%.
